Assays:
[1] = Antiinflammatory activity in mouse peritoneal macrophages assessed as inhibition of LPS-induced NO production at 10 uM; assay type: functional; settings: Peritoneal macrophage cell
[2] = Antiinflammatory activity in mouse peritoneal macrophages assessed as inhibition of LPS-induced NO production at 1 uM; assay type: functional; settings: Peritoneal macrophage cell
[3] = tested on: Human immunodeficiency virus 1; assay: Antiviral activity against VSV-G protein pseudotyped HIV1 system in HEK293T cells assessed as reduction in p24 level after 48 hrs by ELISA; assay type: functional, organism-based; settings: Human immunodeficiency virus 1, HEK-293T
Procedure, shortened: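 VSV-G-pseudotyped HIV used as a counter-screen to judge the specificity of HA-directed entry inhibitors.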

[4] = tested on: HEK293; assay: Cytotoxicity against HEK293 cells infected with VSV-G protein pseudotyped HIV1; assay type: cell-based; settings: Homo sapiens
[5] = tested on: HEK293; assay: Inhibition of Influenza A virus (A/Viet Nam/1203/2004(H5N1)) hemagglutinin-mediated entry in HEK293 cells compound pretreated with target cells for 15 mins prior infection measured 48 hrs post infection by luciferase reporter assay; assay type: cell-based
Procedure, shortened: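 Entry screen: HIV-based pseudotype bearing H5N1 hemagglutinin (HA). Compounds tested at 30.0 μM. Value reported as percent inhibition of HA-mediated entry.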

[6] = Cytotoxicity against HEK293 cells infected with Influenza A virus (A/Viet Nam/1203/2004(H5N1)); assay type: cell-based; settings: human
Procedure, shortened: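 Cytotoxicity measured on 293T cells and reported as CC50 (μmol/L).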

`C=C1CC[C@@H]([C@@](C)(O)CCC=C(C)C)[C@@H](O)[C@@H]2C(C)=CC[C@@H]12` showed an inhibition at 10 µM [1] of 90%, an inhibition at 1 µM [2] of under 50% and an IC50 [3] of 24 µM. For the same compound, the IC50 [4] was over 60 µM.
`C=C1CC[C@@H](O)[C@@]2(C)C[C@@H](OC(C)=O)C3=C(C(C)C)CC[C@]3(C)C[C@]12O` gave an inhibition at 10 µM [1] of under 50%, an IC50 [3] of 16.1 µM and an IC50 [4] of 53 µM.
Work on `C=C1C[C@@H](O)[C@@H]([C@H](C)CCC=C(C)C)[C@@H](O)[C@@H]2C(C)=CC[C@@H]12` yielded an inhibition at 10 µM [1] of under 50%, an IC50 [3] of 26.1 µM and an IC50 [4] of over 60 µM.
In the case of `CC(C)=CCC[C@@H](C)[C@@H]1[C@H](O)C/C(C)=C/C/C=C(/C=O)[C@H]1C=O`, the inhibition at 10 µM [1] is reported as 86%, the inhibition [5] is reported as 59% and the CC50 [6] is reported as over 60 µM. It also gave an inhibition at 1 µM [2] of under 50%.
Work on `CC(=O)OC[C@@H]1/C(C=O)=C\C/C=C(\C)C[C@@H](O)[C@H]1[C@H](C)CCC=C(C)C` yielded an inhibition at 10 µM [1] of under 50%, an IC50 [3] of 21.9 µM and an IC50 [4] of over 60 µM.
`CC(C)=CCC[C@@H](C)[C@H]1C2=C(C(=O)OC2)[C@H]2C[C@H]2[C@H](C)C[C@H]1O` showed an inhibition at 10 µM [1] of under 50%, an inhibition [5] of 62% and a CC50 [6] of over 60 µM.
Work on `Cc1ccnc2c1NC(=O)c1cccnc1N2C1CC1` [NEVIRAPINE] yielded an IC50 [3] of 0.05 µM.
`C=C1C[C@H](O)[C@@H]([C@@](C)(O)CCC=C(C)C)[C@@H](O)[C@@H]2C(C)=CC[C@@H]12` showed an inhibition at 10 µM [1] of under 50%, an inhibition [5] of 50% and a CC50 [6] of over 60 µM.
For `CC(=O)O[C@H]1C/C=C(\C)CC[C@@H]([C@H](C)CCC=C(C)C)[C@@H](O)/C=C/1C`, the inhibition at 10 µM [1] was under 50%, the IC50 [3] was 30.5 µM and the IC50 [4] was over 60 µM.
For `C/C1=C/CC/C(C)=C/C[C@@]2(C)CC[C@@](O)(C(C)C)[C@@H]2CC1=O` (relative stereo), the inhibition at 10 µM [1] was under 50%, the inhibition [5] was 56% and the CC50 [6] was over 60 µM.

Reference: ChEMBL document CHEMBL3351586, “Diterpenes from a Chinese collection of the brown alga Dictyota plectens” (J Nat Prod, 2014)
